Structures are written as SMILES.

Here are results for seven compounds from ChEMBL document CHEMBL3102806, “1,2,4-Triazole/oxime hybrids as new strategy for nitric oxide donors: Synthesis, anti-inflammatory, ulceroginicity and antiproliferative activities” (Eur J Med Chem, 2014).

In data set [1] the test system is Rattus norvegicus. The experiment in a line: Antiinflammatory activity in albino rat assessed as inhibition of carrageenan-induced paw edema at 0.28 mmol/kg, po administered 30 mins prior to carrageenan-challenge measured after 2 hrs relative to control. The data set is classed as functional. Summed up:
(§1)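 Male albino rats in groups of four were fasted 24 h with water allowed. Dosing was oral at 0.28 mmol/kg, suspended in 0.5% w/v CMC; controls got CMC alone. After 30 min, 0.1 ml of 1% carrageenan in saline went subplantar into the right hind paw and saline into the left. Paw thickness was read by caliper before and at 1–5 h. % inhibition = [(VR−VL)control−(VR−VL)treated]/(VR−VL)control ×100. Mean ± SEM, n = 4, one-way ANOVA vs control.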

Data set [2] has as its system Rattus norvegicus. The experiment in a line: Antiinflammatory activity in albino rat assessed as inhibition of carrageenan-induced paw edema at 0.28 mmol/kg, po administered 30 mins prior to carrageenan-challenge measured after 5 hrs relative to control. Type of data set: functional. Summed up: as §1
For data set [3], the system named is Rattus norvegicus. The data set can be described thus: Gastrointestinal toxicity in albino rat carrageenan-induced paw edema model assessed as decrease in thickness of gastric mucosa with marked loss of mucosal membrane at areas of ulceration at 0.28 mmol/kg, po by hematoxylin and eosin staining-based light microscopic analysis. Type of data set: organism-based. Conditions: in vivo; call rule not given here. The method in brief:
(§2)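 Rats were dosed orally at 0.28 mmol/kg, suspended in 0.5% aqueous CMC; vehicle-only animals served as controls. After ulcer scoring, stomach sections were stained with haematoxylin and eosin: acid-alcohol differentiation, then 1% eosin for 10 min. Sections were dehydrated, cleared in xylene, mounted and examined by light microscopy.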

Data set [4] has as its system Rattus norvegicus. The experiment in a line: Antiinflammatory activity in albino rat assessed as inhibition of carrageenan-induced paw edema at 0.28 mmol/kg, po administered 30 mins prior to carrageenan-challenge measured after 4 hrs relative to control. Type of data set: functional. The method in brief: as §1
In data set [5] the test system is Rattus norvegicus. The experiment in a line: Antiinflammatory activity in albino rat assessed as inhibition of carrageenan-induced paw edema at 0.28 mmol/kg, po administered 30 mins prior to carrageenan-challenge measured after 3 hrs relative to control. Type of data set: functional. The method in brief: as §1
Data set [6] deals with Rattus norvegicus. The data set can be described thus: Gastrointestinal toxicity in albino rat carrageenan-induced paw edema model assessed as loss of morphology of glandular structures at 0.28 mmol/kg, po by hematoxylin and eosin staining-based light microscopic analysis. To be noted: in vivo. The data set is classed as organism-based. The method in brief:
as §2

For data set [7], the system named is Rattus norvegicus. The experiment in a line: Antiinflammatory activity in albino rat assessed as inhibition of carrageenan-induced paw edema at 0.28 mmol/kg, po administered 30 mins prior to carrageenan-challenge measured after 1 hr relative to control. Type of data set: functional. The method in brief:
as §1

Data set [8] relates to Rattus norvegicus. The data set can be described thus: Ulcerogenic activity in albino rat carrageenan-induced paw edema model assessed as ulcer index at 0.28 mmol/kg, po (reference value: 0.60 +/- 0.05). Type of data set: toxicity, organism-based. To be noted: in vivo. The method in brief: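 Rats given the compound orally at 0.28 mmol/kg, suspended in 0.5% aqueous CMC; vehicle-only control, n = 4 per group. Gastric ulcers graded by area: I (<1 mm²), II (1–3 mm²), III (>3 mm²). Ulcer index = 1×(level I count) + 2×(level II) + 3×(level III). Mean ± SEM, one-way ANOVA versus control.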

In data set [9] the test system is Rattus norvegicus. The experiment in a line: Gastrointestinal toxicity in albino rat carrageenan-induced paw edema model assessed as acute inflammatory cell infiltrating its whole thickness at 0.28 mmol/kg, po by hematoxylin and eosin staining-based light microscopic analysis. To be noted: in vivo. Type of data set: organism-based. The method in brief: as §2
Data set [10] in a line: Induction of nitric oxide release in phosphate buffer at 10^-4 M at pH 7.4 after 4 hrs by Griess colorimetric method in presence of N-acetylcysteine. Type of data set: physicochemical. To be noted: pH 7.4, 4 h, 100 µM. Summed up:
(§3)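 Final drug concentration 10^-4 M, added from DMF into 1:1 50 mM phosphate buffer (pH 7.4)/MeOH containing 5 × 10^-4 M N-acetylcysteine, at 37 °C. Nitrite read with Griess reagent after 10 min at room temperature, absorbance at 546 nm. Calibration with sodium nitrite standards (10–80 nmol/ml). Reported as mol NO per mol, n = 4 reaction mixtures.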

The nature of data set [11]: Induction of nitric oxide release in phosphate buffer at 10^-4 M at pH 7.4 after 3 hrs by Griess colorimetric method in presence of N-acetylcysteine. Conditions: pH 7.4, 3 h, 100 µM. The data set is classed as physicochemical. The method in brief: as §3
For data set [12], the system named is Rattus norvegicus. The data set can be described thus: Gastrointestinal toxicity in albino rat carrageenan-induced paw edema model assessed as appearance of ulcer at 0.28 mmol/kg, po by hematoxylin and eosin staining-based light microscopic analysis. To be noted: in vivo. The data set is classed as organism-based. The method in brief:
as §2

Data set [13] can be described thus: Induction of nitric oxide release in phosphate buffer at 10^-4 M at pH 7.4 after 2 hrs by Griess colorimetric method in presence of N-acetylcysteine. The data set is classed as physicochemical. To be noted: pH 7.4, 2 h, 100 µM. Summed up: as §3
The nature of data set [14]: Induction of nitric oxide release in phosphate buffer at 10^-4 M at pH 7.4 after 1 hr by Griess colorimetric method in presence of N-acetylcysteine. Type of data set: physicochemical. Conditions: pH 7.4, 1 h, 100 µM. Summed up: as §3
A short description of data set [15]: Induction of nitric oxide release in HCl buffer at 10^-4 M at pH 1 after 1 hr by Griess colorimetric method in presence of N-acetylcysteine. The data set is classed as physicochemical. To be noted: pH 1, 1 h, 100 µM. The method in brief: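 Same Griess nitrite procedure at 10^-4 M final drug with N-acetylcysteine at 37 °C, but with 0.1 N HCl (pH 1) in place of the pH 7.4 phosphate buffer. Absorbance at 546 nm against a sodium nitrite calibration curve.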

The test system of data set [16] is Rattus norvegicus. The data set can be described thus: Gastrointestinal toxicity in albino rat carrageenan-induced paw edema model assessed as capillary vasodilatation of lamina propria associated with accumulation of edema fluid at 0.28 mmol/kg, po by hematoxylin and eosin staining-based light microscopic analysis. Type of data set: organism-based. Conditions: in vivo. Summed up:
as §2

Data set [17] can be described thus: Induction of nitric oxide release in phosphate buffer at 10^-4 M at pH 7.4 after 6 hrs by Griess colorimetric method in presence of N-acetylcysteine. The data set is classed as physicochemical. To be noted: pH 7.4, 6 h, 100 µM. Summed up:
as §3

For data set [18], the system named is Rattus norvegicus. The experiment in a line: Gastrointestinal toxicity in albino rat carrageenan-induced paw edema model assessed as severe atrophic gastritis and gland atrophy at 0.28 mmol/kg, po by hematoxylin and eosin staining-based light microscopic analysis. Conditions: in vivo. The data set is classed as organism-based. Summed up:
as §2

Data set [19] in a line: Induction of nitric oxide release in phosphate buffer at 10^-4 M at pH 7.4 after 5 hrs by Griess colorimetric method in presence of N-acetylcysteine. Conditions: pH 7.4, 5 h, 100 µM. Type of data set: physicochemical. The method in brief:
as §3

The test system of data set [20] is Rattus norvegicus. The data set can be described thus: Gastrointestinal toxicity in albino rat carrageenan-induced paw edema model assessed as apoptotic glandular epithelial cells at 0.28 mmol/kg, po by hematoxylin and eosin staining-based light microscopic analysis. The data set is classed as organism-based, Epithelial cell. To be noted: in vivo. Summed up:
as §2

For data set [21], the system named is Rattus norvegicus. The data set can be described thus: Gastrointestinal toxicity in albino rat carrageenan-induced paw edema model assessed as destruction of surface epithelium and epithelial lining of gastric pits at 0.28 mmol/kg, po by hematoxylin and eosin staining-based light microscopic analysis. Type of data set: organism-based, Stomach. To be noted: in vivo. Summed up: as §2

As for `C=CCn1c(SCC(=O)Nc2ccc(C(C)=O)cc2)nnc1-c1ccc(OC)c(OC)c1`, the inhibition in vivo at 280 µmol/kg with Rattus norvegicus [1] is 57%; with Rattus norvegicus [2], 64%; with Rattus norvegicus [4] it was 70%; in the data set on Rattus norvegicus [5], 58%; in the data set on Rattus norvegicus [7], 56%. Besides, the Activity entry in the data set on Rattus norvegicus [3] and in the data set with Rattus norvegicus [6] was “Toxic” throughout. For the same compound, the UI in the data set with Rattus norvegicus [8] is reported as 2.45.
Regarding `C=CCn1c(SCC(=O)Nc2ccc(/C(C)=N/O)cc2)nnc1-c1ccc(OC)c(OC)c1`, the Activity result in the data set on Rattus norvegicus [9] is “Non-toxic”; in data set [10] it was 0.35 mol/mol; in [11], 0.32 mol/mol; in the data set with Rattus norvegicus [12], “Non-toxic”; in [13] it was 0.16 mol/mol; in [14], 0.13 mol/mol. Moreover, the Activity result in [15] was “Not Active”; in the data set with Rattus norvegicus [16] it was “Non-toxic”; in data set [17], 0.26 mol/mol; with Rattus norvegicus [18], “Non-toxic”; in data set [19], 0.27 mol/mol. Moreover, the inhibition in vivo at 280 µmol/kg with Rattus norvegicus [1] is 56%; with Rattus norvegicus [2], 79%; with Rattus norvegicus [4], 79%; in the data set with Rattus norvegicus [5] it was 70%; in the data set with Rattus norvegicus [7], 53%. Besides, in the data set with Rattus norvegicus [8], the UI turned out to be 0.25.
Turning to `C=CCn1c(SCC(=O)Nc2ccc(/C(C)=N/O)cc2)nnc1-c1cc(OC)c(OC)c(OC)c1`, the inhibition in vivo at 280 µmol/kg in the data set with Rattus norvegicus [1] turned out to be 53%; in the data set on Rattus norvegicus [2] it was 64%; with Rattus norvegicus [4], 72%; in the data set on Rattus norvegicus [5] it was 62%; in the data set with Rattus norvegicus [7], 49%. The Activity in [10] is listed as 0.24 mol/mol; in data set [11] it was 0.19 mol/mol; in data set [13], 0.15 mol/mol; in data set [14], 0.11 mol/mol; in [15], “Not Active”; in data set [17], 0.16 mol/mol. The Activity in data set [19] is on record as 0.18 mol/mol. In addition, the UI in the data set with Rattus norvegicus [8] is on record as 0.75.
In the case of `CCn1c(SCC(=O)Nc2ccc(/C(C)=N/O)cc2)nnc1-c1ccccc1`, the inhibition in vivo at 280 µmol/kg in the data set on Rattus norvegicus [1] stood at 57%; in the data set on Rattus norvegicus [2], 66%; with Rattus norvegicus [4], 77%; in the data set with Rattus norvegicus [5], 65%; with Rattus norvegicus [7] it was 54%. In addition, the Activity is listed as 0.21 mol/mol in data set [10]; 0.2 mol/mol in [11]; 0.17 mol/mol in data set [13]; 0.11 mol/mol in [14]; “Not Active” in data set [15]; 0.12 mol/mol in [17]. In addition, the Activity in data set [19] was 0.14 mol/mol. Besides, the UI in the data set with Rattus norvegicus [8] came out at 1.18.
For `CCn1c(SCC(=O)Nc2ccc(/C(C)=N/O)cc2)nnc1-c1cc(OC)c(OC)c(OC)c1`, the inhibition in vivo at 280 µmol/kg with Rattus norvegicus [1] was 49%; with Rattus norvegicus [2], 61%; in the data set with Rattus norvegicus [4], 70%; with Rattus norvegicus [5], 70%; in the data set on Rattus norvegicus [7], 29%. Also, the Activity is given as 0.22 mol/mol in [10]; 0.14 mol/mol in data set [11]; 0.13 mol/mol in [13]; 0.12 mol/mol in [14]; “Not Active” in data set [15]; 0.14 mol/mol in data set [17]. The Activity in data set [19] was 0.15 mol/mol. For the same compound, the UI with Rattus norvegicus [8] stood at 0.83.
For the compound `COc1cc(-c2nnc(SCC(=O)Nc3ccc(/C(C)=N/O)cc3)n2-c2ccccc2)cc(OC)c1OC`, the inhibition in vivo at 280 µmol/kg with Rattus norvegicus [1] is 62%; in the data set on Rattus norvegicus [2], 70%; with Rattus norvegicus [4] it was 75%; in the data set with Rattus norvegicus [5] it was 66%; in the data set with Rattus norvegicus [7], 59%. The Activity in data set [10] was 0.25 mol/mol; in [11], 0.16 mol/mol; in data set [13], 0.14 mol/mol; in data set [14], 0.11 mol/mol; in data set [15], “Not Active”; in [17] it was 0.14 mol/mol. Moreover, the Activity in data set [19] stood at 0.15 mol/mol. For the same compound, the UI with Rattus norvegicus [8] is listed as 2.21.
Consider `COc1ccc2c(c1)c(CC(=O)O)c(C)n2C(=O)c1ccc(Cl)cc1` [INDOMETHACIN], for which the Activity entry in the data set with Rattus norvegicus [9], with Rattus norvegicus [20], with Rattus norvegicus [3], in the data set with Rattus norvegicus [16], in the data set on Rattus norvegicus [18] and in the data set on Rattus norvegicus [21] was “Toxic” in each case. Moreover, the inhibition in vivo at 280 µmol/kg with Rattus norvegicus [1] came to 67%; in the data set on Rattus norvegicus [2] it was 87%; with Rattus norvegicus [4] it was 83%; in the data set with Rattus norvegicus [5] it was 74%; with Rattus norvegicus [7] it was 51%. The UI with Rattus norvegicus [8] was determined as 63.34.
